# Assay results from ChEMBL document CHEMBL3425447, “Discovery of Orally Available Runt-Related Transcription Factor 3 (RUNX3) Modulators for Anticancer Chemotherapy by Epigenetic Activation and Protein Stabilization” (J Med Chem, 2015).
# Tests used:
# Histone deacetylase = test: Inhibition of HDAC in human HeLa cell nuclear extract using Fluor de Lys as substrate incubated with compound for 30 mins by microtiter-plate reading flourimeter analysis; format: protein assay
# [1] = Growth inhibition of human NUGC3 cells after 5 days by sulforhodamine B assay; format: functional; conditions: NUGC-3, 120 h
# MDA-MB-231 = test: Growth inhibition of human MDA-MB-231 cells after 5 days by sulforhodamine B assay; format: functional; conditions: MDA-MB-231, 120 h
# ACHN = test: Growth inhibition of human ACHN cells after 5 days by sulforhodamine B assay; format: functional; conditions: 120 h
# [2] = Growth inhibition of human HCT15 cells after 5 days by sulforhodamine B assay; format: functional; conditions: HCT-15, 120 h
# NCI-H23 = test: Growth inhibition of human NCI-H23 cells after 5 days by sulforhodamine B assay; format: functional; conditions: NCI-H23, 120 h
# [3] = Growth inhibition of human PC3 cells after 5 days by sulforhodamine B assay; format: functional; conditions: PC-3, 120 h
# C2C12 = test: Induction of RUNX transcriptional activation in mouse C2C12-6xOSE2 cells at 1 uM after 24 hrs by luciferase reporter assay relative to FGF-2; format: functional
# Outline: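 C2C12-6xOSE stable cells grown in DMEM with 10% FBS at 37°C, 5% CO2. Seeded at 1 × 10^4 cells/well; next day treated with compound or FGF-2 (1 µM each). After 24 h, luciferase measured with Bright-Glo. Activity expressed as percent of the FGF-2 positive-control response.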
# [4] = Metabolic stability in mouse liver microsomes assessed as compound remaining at 1 uM after 30 mins by LC-ESI/MS/MS analysis in absence of NADPH; format: ADME; conditions: read-out: Stability
# Outline: (§1)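 Compound at 1 µM incubated in triplicate with pooled mouse liver microsomes (0.5 mg/ml final) in 0.1 M potassium phosphate, pH 7.4, at 37°C, with or without 1 mM NADPH. Reactions stopped at 0 and 30 min with ice-cold acetonitrile containing internal standard. After centrifugation, supernatant analyzed by LC-ESI/MS/MS; percent remaining from analyte/IS peak-area ratios. Buspirone served as positive control.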
# [5] = Metabolic stability in mouse liver microsomes assessed as compound remaining at 1 uM after 30 mins byLC-ESI/MS/MS analysis in presence of NADPH; format: ADME; conditions: read-out: Stability; outline: as §1
smiles,measurement,setting,value
O=C(/C=C/c1cccn(Cc2cccnc2)c1=O)NO,IC50,Histone deacetylase,300 nM
same,GI50,[1],5940 nM
same,GI50,MDA-MB-231,10000 nM
same,GI50,ACHN,4160 nM
same,GI50,[2],7510 nM
same,GI50,NCI-H23,6700 nM
same,GI50,[3],5330 nM
same,Activity,C2C12,32.3%
CCOc1cccc(CCn2cccc(/C=C/C(=O)NO)c2=O)c1,IC50,Histone deacetylase,120 nM
same,GI50,[1],1420 nM
same,GI50,MDA-MB-231,1740 nM
same,GI50,ACHN,940 nM
same,GI50,[2],920 nM
same,GI50,NCI-H23,1810 nM
same,GI50,[3],1340 nM
same,Activity,C2C12,76.9%
COc1ccc(CCCn2cccc(/C=C/C(=O)NO)c2=O)cc1,IC50,Histone deacetylase,140 nM
same,GI50,[1],970 nM
same,GI50,MDA-MB-231,1360 nM
same,GI50,ACHN,980 nM
same,GI50,[2],900 nM
same,GI50,NCI-H23,1310 nM
same,GI50,[3],1780 nM
same,Activity,C2C12,97.6%
O=C(/C=C/c1cccn(Cc2cccc(Br)c2)c1=O)NO,IC50,Histone deacetylase,380 nM
same,GI50,[1],2780 nM
same,GI50,MDA-MB-231,3070 nM
same,GI50,ACHN,3030 nM
same,GI50,[2],2730 nM
same,GI50,NCI-H23,3040 nM
same,GI50,[3],4840 nM
same,Activity,C2C12,91.6%
O=C(CCCCCCC(=O)Nc1ccccc1)NO [VORINOSTAT],Activity,C2C12,80.2%
CC(C)(C)c1ccc(CCCn2cccc(/C=C/C(=O)NO)c2=O)cc1,IC50,Histone deacetylase,380 nM
same,GI50,[1],1310 nM
same,GI50,MDA-MB-231,2230 nM
same,GI50,ACHN,1830 nM
same,GI50,[2],1420 nM
same,GI50,NCI-H23,1780 nM
same,GI50,[3],1480 nM
same,Activity,C2C12,34.4%
O=C1CC2(CCCC2)CC(=O)N1CCCCN1CCN(c2ncccn2)CC1 [BUSPIRONE],"remaining at 0.5 h, 1 µM",[4],101%
same,"remaining at 0.5 h, 1 µM",[5],0.4%
O=C(/C=C/c1cccn(Cc2ccccn2)c1=O)NO,IC50,Histone deacetylase,460 nM
same,GI50,[1],> 10000 nM
same,GI50,MDA-MB-231,> 10000 nM
same,GI50,ACHN,6440 nM
same,GI50,[2],> 10000 nM
same,GI50,NCI-H23,> 10000 nM
same,GI50,[3],10200 nM
same,Activity,C2C12,35.6%
O=C(/C=C/c1cccn(CCc2cccc(Br)c2)c1=O)NO,IC50,Histone deacetylase,160 nM
same,GI50,[1],1990 nM
same,GI50,MDA-MB-231,4900 nM
same,GI50,ACHN,2000 nM
same,GI50,[2],7290 nM
same,GI50,NCI-H23,3300 nM
same,GI50,[3],3580 nM
same,Activity,C2C12,74%
O=C(/C=C/c1cccn(CCc2ccncc2)c1=O)NO,IC50,Histone deacetylase,> 10000 nM
same,GI50,[1],> 10000 nM
same,GI50,MDA-MB-231,> 10000 nM
same,GI50,ACHN,> 10000 nM
same,GI50,[2],> 10000 nM
same,GI50,NCI-H23,> 10000 nM
same,GI50,[3],> 10000 nM
same,Activity,C2C12,19.6%
CCc1ccc(Cn2cccc(/C=C/C(=O)NO)c2=O)cc1,IC50,Histone deacetylase,100 nM
same,GI50,[1],1670 nM
same,GI50,MDA-MB-231,3680 nM
same,GI50,ACHN,1540 nM
same,GI50,[2],1860 nM
same,GI50,NCI-H23,2350 nM
same,GI50,[3],2070 nM
same,Activity,C2C12,74.3%
CCc1ccc(CCCn2cccc(/C=C/C(=O)NO)c2=O)cc1,IC50,Histone deacetylase,310 nM
same,GI50,[1],1740 nM
same,GI50,MDA-MB-231,2880 nM
same,GI50,ACHN,1710 nM
same,GI50,[2],1060 nM
same,GI50,NCI-H23,2150 nM
same,GI50,[3],1850 nM
same,Activity,C2C12,14.3%
COc1ccc(Cn2cccc(/C=C/C(=O)NO)c2=O)cc1,IC50,Histone deacetylase,380 nM
same,GI50,[1],3880 nM
same,GI50,MDA-MB-231,6260 nM
same,GI50,ACHN,4730 nM
same,GI50,[2],4520 nM
same,GI50,NCI-H23,5300 nM
same,GI50,[3],4700 nM
same,Activity,C2C12,84.6%
O=C(/C=C/c1cccn(Cc2ccc(Br)cc2)c1=O)NO,IC50,Histone deacetylase,100 nM
same,GI50,[1],2110 nM
same,GI50,MDA-MB-231,2490 nM
same,GI50,ACHN,1480 nM
same,GI50,[2],4310 nM
same,GI50,NCI-H23,3000 nM
same,GI50,[3],1880 nM
same,Activity,C2C12,99.2%
O=C(/C=C/c1cccn(CCCc2ccc(Br)cc2)c1=O)NO,IC50,Histone deacetylase,210 nM
same,GI50,[1],4020 nM
same,GI50,MDA-MB-231,4380 nM
same,GI50,ACHN,4190 nM
same,GI50,[2],7450 nM
same,GI50,NCI-H23,4880 nM
same,GI50,[3],3970 nM
same,Activity,C2C12,53.8%
COc1cccc(CCn2cccc(/C=C/C(=O)NO)c2=O)c1,IC50,Histone deacetylase,70 nM
same,GI50,[1],2910 nM
same,GI50,MDA-MB-231,6940 nM
same,GI50,ACHN,2930 nM
same,GI50,[2],> 10000 nM
same,GI50,NCI-H23,5060 nM
same,GI50,[3],5870 nM
same,Activity,C2C12,53.8%
CCOc1ccccc1CCn1cccc(/C=C/C(=O)NO)c1=O,IC50,Histone deacetylase,320 nM
same,GI50,[1],3920 nM
same,GI50,MDA-MB-231,3890 nM
same,GI50,ACHN,3590 nM
same,GI50,[2],6060 nM
same,GI50,NCI-H23,4920 nM
same,GI50,[3],4920 nM
same,Activity,C2C12,30.9%
O=C(/C=C/c1cccn(CCCc2cccnc2)c1=O)NO,IC50,Histone deacetylase,570 nM
same,GI50,[1],> 10000 nM
same,GI50,MDA-MB-231,> 10000 nM
same,GI50,ACHN,> 10000 nM
same,GI50,[2],> 10000 nM
same,GI50,NCI-H23,5210 nM
same,GI50,[3],> 10000 nM
same,Activity,C2C12,30%
O=C(/C=C/c1cccn(Cc2ccccc2Br)c1=O)NO,IC50,Histone deacetylase,190 nM
same,GI50,[1],1660 nM
same,GI50,MDA-MB-231,1590 nM
same,GI50,ACHN,1530 nM
same,GI50,[2],2400 nM
same,GI50,NCI-H23,2300 nM
same,GI50,[3],2880 nM
same,Activity,C2C12,86%
O=C(/C=C/c1cccn(Cc2ccncc2)c1=O)NO,IC50,Histone deacetylase,420 nM
same,GI50,[1],9190 nM
same,GI50,MDA-MB-231,4920 nM
same,GI50,ACHN,9490 nM
same,GI50,[2],> 10000 nM
same,GI50,NCI-H23,3010 nM
same,GI50,[3],9170 nM
same,Activity,C2C12,69.1%
O=C(/C=C/c1cccn(CCCc2ccccc2Br)c1=O)NO,IC50,Histone deacetylase,480 nM
same,GI50,[1],1500 nM
same,GI50,MDA-MB-231,2890 nM
same,GI50,ACHN,1920 nM
same,GI50,[2],1580 nM
same,GI50,NCI-H23,1880 nM
same,GI50,[3],1860 nM
same,"remaining at 0.5 h, 1 µM",[5],24.2%
same,Activity,C2C12,162.8%
O=C(/C=C/c1cccn(CCc2ccc(Br)cc2)c1=O)NO,IC50,Histone deacetylase,360 nM
same,GI50,[1],2830 nM
same,GI50,MDA-MB-231,6390 nM
same,GI50,ACHN,2140 nM
same,GI50,[2],8600 nM
same,GI50,NCI-H23,3040 nM
same,GI50,[3],4840 nM
same,Activity,C2C12,53.5%
O=C(/C=C/c1cccn(CCc2ccccn2)c1=O)NO,IC50,Histone deacetylase,3940 nM
same,GI50,[1],> 10000 nM
same,GI50,MDA-MB-231,> 10000 nM
same,GI50,ACHN,> 10000 nM
same,GI50,[2],> 10000 nM
same,GI50,NCI-H23,> 10000 nM
same,GI50,[3],> 10000 nM
same,Activity,C2C12,26.7%
CC(C)(C)c1ccc(Cn2cccc(/C=C/C(=O)NO)c2=O)cc1,IC50,Histone deacetylase,90 nM
same,GI50,[1],1820 nM
same,GI50,MDA-MB-231,2590 nM
same,GI50,ACHN,2800 nM
same,GI50,[2],2400 nM
same,GI50,NCI-H23,2810 nM
same,GI50,[3],3040 nM
same,Activity,C2C12,46.4%
CCc1ccccc1Cn1cccc(/C=C/C(=O)NO)c1=O,IC50,Histone deacetylase,230 nM
same,GI50,[1],5410 nM
same,GI50,MDA-MB-231,6950 nM
same,GI50,ACHN,3240 nM
same,GI50,[2],3930 nM
same,GI50,NCI-H23,4960 nM
same,GI50,[3],5020 nM
same,Activity,C2C12,52.3%
